Results on seven compounds are retold here after PMC8851646 (ACS Omega, 2022).

Each structure is given as a SMILES string. Values after ≈ are worked out from the molar mass of the structure shown. Where two headings read alike, the source gives them in different places.

Data set [1] has as its system K. pneumoniae NB29017 co-cultured with T. pyriformis. The data set can be described thus: T. pyriformis/K. pneumoniae. In kind it is cell-based, Klebsiella pneumoniae.
The subject of another data set is Staphylococcus aureus. The data set can be described thus: Antibacterial MIC, Gram-positive control. It counts as cell-based. The note with it: read-out: MIC Sa.
The nature of data set [2]: Cytotoxicity in K562 cells. The note with it: human. In kind it is cell-based.
The nature of the next data set: Red blood cell hemolysis. In kind it is cell-based, sheep. The settings on record: sheep, erythrocytes from defibrinated sheep blood, pH 7.5.
For data set [3], the system named is erythrocytes from defibrinated sheep blood. The data set can be described thus: Red blood cell hemolysis. In kind it is cell-based. The note with it: Table 1; concentration causing 50% hemolysis.
Data set [4] has as its system K. pneumoniae NB29017. The data set is described as follows: Qualitative inhibition of mucoid appearance of colonies on solid LB agar. The settings on record: 4 fully mucoid, 0 nonmucoid, by eye. In kind it is cell-based, Klebsiella pneumoniae. The gist of the method: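 Test compound dissolved in DMSO (12.8 mg/mL stock) and mixed into melted LB agar at 0–16 μg/mL final, then set in six-well plates. Mucoid wild-type NB29017 streaked for single colonies in each well. Plates incubated 18 h at 37 °C, then 2 h at 4 °C. Mucoid appearance scored by eye from 0 (none) to 4 (normal hypermucoid).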

Data set [5] deals with K. pneumoniae NB29017. The data set is described as follows: Electron microscopy of cell surface material. In kind it is cell-based, Klebsiella pneumoniae. The settings on record: grown in SM medium with 32 μg/mL compound. The method in brief:
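K. pneumoniae NB29017 grown overnight with shaking at 37 °C in 10 mL SM medium, with or without test compound at 32 μg/mL. Diluted 1:50 into the same medium and grown to OD600 of about 2. Cells pelleted at 3000g and washed in Na-cacodylate pH 7.2. Fixed 2 h at 4 °C (2.5% glutaraldehyde, 1% tannic acid, 0.1 M Na-cacodylate, pH 7.2). Pelleted, taken up in cacodylate buffer and examined by electron microscopy.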

Data set [6] concerns K. pneumoniae wbbM mutant (NB29018) co-cultured with T. pyriformis. The data set can be described thus: Tp/Kp co-culture assay with cell surface-defective wbbM mutant. The note with it: Tp threshold 4625–18,500 Tp/mL. It counts as cell-based, Klebsiella pneumoniae.
A further data set deals with P. aeruginosa. The settings on record: against P. aeruginosa; cited from earlier work.
The target of a further data set is T1, P. aeruginosa LpxC (Pseudomonas aeruginosa, UniProt P47205).
T1 sequence (P47205 1-303): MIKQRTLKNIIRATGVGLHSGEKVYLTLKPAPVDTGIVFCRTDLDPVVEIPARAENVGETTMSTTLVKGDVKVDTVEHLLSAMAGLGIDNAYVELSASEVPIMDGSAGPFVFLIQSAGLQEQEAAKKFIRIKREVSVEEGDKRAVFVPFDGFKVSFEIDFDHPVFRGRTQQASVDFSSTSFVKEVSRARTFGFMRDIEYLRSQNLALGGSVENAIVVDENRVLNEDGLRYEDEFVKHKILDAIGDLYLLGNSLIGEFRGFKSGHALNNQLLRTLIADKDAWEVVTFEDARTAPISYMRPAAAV
The data set can be described thus: Inhibition of purified LpxC enzyme. In kind it is biochemical.

For data set [7], the system named is K. pneumoniae NB29017. The data set can be described thus: Kp-only counterscreen for direct antibacterial activity. The settings on record: Klebsiella pneumoniae, NB29017, read-out: IC50 for Kp only, hit from the HTS. It counts as cell-based.
In another data set the test system is K. pneumoniae (Kp). The data set can be described thus: Antibacterial MIC, broth. The settings on record: Klebsiella pneumoniae, read-out: MIC, broth-based. It counts as cell-based.
For data set [8], the system named is K. pneumoniae NB29017. The data set is described as follows: Agar MIC. In kind it is cell-based. The note with it: Klebsiella pneumoniae, NB29017, read-out: agar MIC.
Data set [9] in a line: Compound stability, LC-MS of freshly dissolved powder. It counts as physicochemical. The settings on record: impure by LC–MS from freshly dissolved powder.
[10] abbreviates: read-out: IC50 Tp/Kp, Table 1; freshly dissolved powder, top concentration 20 μM.
[11] abbreviates: read-out: Tp/Kp IC50, Table 2; expressed as μg/mL for comparison to agar values.
Setting [12] is: read-out: Tp/Kp IC50, archived powder, side by side on the same assay plate, Tp set at 25000.
[13] abbreviates: read-out: Tp/Kp IC50, resynthesis batch, side by side on the same assay plate, Tp set at 25000.

By MIC is commonly meant the least concentration at which growth counts as inhibited. For `COc1ccc2nc(NC(=O)c3cc(=O)c4ccccc4o3)sc2c1` [compound 63, COc4ccc3N=C(NC(=O)C2=CC(=O)c1ccccc1O2)Sc3c4], the IC50 is 0.11 µM in [1] (setting [10]), 0.04 µg/mL in data set [1] (setting [11]) and 34.4 µM in data set [2]. In addition, in the data set on Staphylococcus aureus, the minimal inhibitory concentration (MIC) is over 128 µg/mL. In “Red blood cell hemolysis”, the hemolysis at 1 h was found to be 8.3%. Besides, the “RBC hemolysis (HC50)” value in data set [3] was determined as 64 µM. In addition, the “qualitative score on solid medium” value in the data set with K. pneumoniae NB29017 [4] (1 μg/mL compound in agar) is reported as 1; in the data set with K. pneumoniae NB29017 [4] (2 μg/mL compound in agar), 0; in the data set with K. pneumoniae NB29017 [4] (4 μg/mL compound in agar), 0; in the data set with K. pneumoniae NB29017 [4] (8 μg/mL compound in agar), 0; in the data set on K. pneumoniae NB29017 [4] (16 μg/mL compound in agar), 0.
Take `C=CCSc1nnc(C)c(O)n1` [D1, C=CCSc1nnc(C)c(O)n1, reference compound]: the IC50 in data set [1] (read-out: Tp/Kp IC50, D1 control on the same plate, Tp set at 25000) is 2.32 µM; in data set [1] (read-out: Tp/Kp IC50, D1 control on the same plate; Tp set at 25000), 2.73 µM; in data set [1] (setting [11]), 0.54 µg/mL; in data set [1] (read-out: median IC50 for D1 across 28 hit confirmation runs, standard deviation of 0.3), 2 µM. The “qualitative score on solid medium” value in the data set on K. pneumoniae NB29017 [4] (2 μg/mL compound in agar) is 4; in the data set with K. pneumoniae NB29017 [4] (4 μg/mL compound in agar), 3; with K. pneumoniae NB29017 [4] (8 μg/mL compound in agar) it was “slight”; in the data set on K. pneumoniae NB29017 [4] (16 μg/mL compound in agar) it was 1. Besides, the “surface polysaccharide material by electron microscopy” value in the data set on K. pneumoniae NB29017 [5] is “largely devoid of this”. Also, the “activity in the Tp/Kp wbbM assay” value in data set [6] is reported as “largely retained”. For the same compound, the “efficacy in an animal model of infection” value in the data set with P. aeruginosa is on record as “efficacy”.
Take `CCOC(=O)c1ccc2nc(NC(=O)c3cccs3)sc2c1` [compound 64, CCOC(=O)c3ccc2N=C(NC(=O)C1=CC=CS1)Sc2c3]: the IC50 is 0.12 µM in [1] (setting [10]); 0.04 µg/mL in [1] (setting [11]); 0.362 µM in [1] (setting [12]); 0.185 µM in data set [1] (setting [13]); over 386 µM in [2]. Besides, in the data set on Staphylococcus aureus, the MIC is over 128 µg/mL. This compound also displayed a hemolysis at 1 h in “Red blood cell hemolysis” of 14.9%. In addition, the “qualitative score on solid medium” value in the data set with K. pneumoniae NB29017 [4] (1 μg/mL compound in agar), in the data set with K. pneumoniae NB29017 [4] (2 μg/mL compound in agar), in the data set with K. pneumoniae NB29017 [4] (4 μg/mL compound in agar), in the data set with K. pneumoniae NB29017 [4] (8 μg/mL compound in agar) and in the data set on K. pneumoniae NB29017 [4] (16 μg/mL compound in agar) was 0 each time. The “activity in the Tp/Kp wbbM assay” value in data set [6] is “retained potency”.
For the compound `COc1ccc(-c2csc(NC(=O)c3ccc(C(=O)Nc4nc(-c5ccc(OC)c(OC)c5)cs4)s3)n2)cc1OC` [compound 62, COc1ccc(cc1OC)C5=CSC(NC(=O)C2=CC=C(S2)C(=O)NC3=NC(=CS3)c4cc(OC)c(cc4)OC)=N5], the IC50 is 0.001 µM in [1] (setting [10]); 0.001 µg/mL in data set [1] (setting [11]); 0.0017 µM in data set [1] (setting [12]); 0.00067 µM in data set [1] (setting [13]); over 210 µM in data set [2]. For the same compound, in the data set on Staphylococcus aureus, the MIC is over 32 µg/mL. The compound also displayed a hemolysis at 1 h in the data set “Red blood cell hemolysis” of 11.7%. Also, the “qualitative score on solid medium” value in the data set on K. pneumoniae NB29017 [4] (1 μg/mL compound in agar) stood at 2; in the data set with K. pneumoniae NB29017 [4] (2 μg/mL compound in agar) it was 0; in the data set with K. pneumoniae NB29017 [4] (4 μg/mL compound in agar), 0; in the data set on K. pneumoniae NB29017 [4] (8 μg/mL compound in agar) it was 0; in the data set with K. pneumoniae NB29017 [4] (16 μg/mL compound in agar), 0. For the same compound, the “surface polysaccharide material by electron microscopy” value in the data set on K. pneumoniae NB29017 [5] is “devoid of any surface material”. The “activity in the Tp/Kp wbbM assay” value in data set [6] was “retained potency”.
Turning to `CC(C)(N)C(NC(=O)c1ccc(OCC#CC2CC2)cc1)C(=O)NO` (stereo not shown) [compound 180, CC(C)(N)C(NC(=O)c1ccc(cc1)OCC#CC2CC2)C(=O)NO], the figures for the IC50 (in [1] (setting [10]); in data set [2]; against P. aeruginosa LpxC) were 1.14 µM, 69.4 µM and 0.04 µM, respectively. In addition, the MIC with Staphylococcus aureus was over 128 µg/mL.
With `O=CN(O)CCCP(=O)(O)O` [fosmidomycin], the IC50 in data set [1] (read-out: IC50 for Tp/Kp, hit from the HTS) was under 0.0781 µM; with K. pneumoniae NB29017 [7] it was over 20 µM. For the same compound, the MIC is over 128 µg/mL in the data set on K. pneumoniae (Kp) and 0.5 µg/mL (≈ 2.73 µM) with K. pneumoniae NB29017 [8].
On to `CCOC(=O)/C(=N\NC(N)=S)c1cccs1` [compound 25, CCOC(=O)/C(=N\NC(N)=S)/C1=CC=CS1], for which the stability result in data set [9] is listed as “unstable”.
